# Article PMC4835239 (Leukemia & lymphoma, 2015)
# “Also recorded” adds a separate entry of the source.
# How the values were obtained:
# [1] = tested on: chymotrypsin-like proteasome activity of CLL cells; experiment: Proteasome activity assay in CLL cells from patient samples; type: in vivo, human
# Outline: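 Chymotrypsin-like proteasome activity was measured in CLL cells from patient whole blood with a validated commercial assay. Samples were taken at screening, pre- and post-dose day 1, pre-dose day 2, and pre- and post-dose days 8 and 9 of cycle 1. Dosing was a 30-min IV infusion, 20 mg/m2 on days 1–2, then 27, 36, 45 or 56 mg/m2 by cohort from day 8.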
# [2] = tested on: CLL cells; conditions: cited from earlier work
# [3] = tested on: relapsed/refractory CLL or small lymphocytic lymphoma (SLL); experiment: Response assessment by IWCLL 2008 criteria; type: in vivo, human; conditions: all patients
# [4] = tested on: patients with relapsed/refractory CLL or small lymphocytic lymphoma (SLL); experiment: Phase I dose-escalation trial: toxicity assessment; type: in vivo
# [5] = tested on: CLL; conditions: patients with CLL; cited from earlier work
# [6] = tested on: CLL cells; conditions: bortezomib; cited from earlier work
# [7] = tested on: myeloma cells; conditions: bortezomib; cited from earlier work
smiles,measurement,setting,value
CC(C)C[C@H](NC(=O)[C@H](CCc1ccccc1)NC(=O)CN1CCOCC1)C(=O)N[C@@H](Cc1ccccc1)C(=O)N[C@@H](CC(C)C)C(=O)[C@@]1(C)CO1 [Carfilzomib],Chymotrypsin-like proteasome activity,[1]; by 24 hours after dosing,partially recovered; also recorded: recovered partially
same,Chymotrypsin-like proteasome activity,[1]; by day 8,rebound higher than pretreatment levels; also recorded: completely
same,Cytotoxicity against CLL cells in vitro,[2],significant cytotoxicity
same,Effect of human serum on cytotoxic activity against CLL cells,[2]; human versus fetal bovine serum,unaffected by human serum
same,Objective partial or complete responses (IWCLL 2008),[3],No objective partial or complete responses were observed
same,Maximum tolerated dose (MTD),[4]; doses up to 56 mg/m^2 twice weekly for 3 weeks of a 4 week cycle,No maximum tolerated dose of carfilzomib was identified
same,"Dyspnea, incidence","[4]; grade 3, total n=19",1 number of patients
same,"Febrile neutropenia, incidence","[4]; grade 3, total n=19",1 number of patients
same,Grade of electrolyte disturbances,"[4]; human, in vivo",≤ 2 grade
same,Infusion reaction or tumor lysis syndrome,[4]; in vivo,No patient experienced an infusion reaction or tumor lysis syndrome
CC(C)C[C@H](NC(=O)[C@H](Cc1ccccc1)NC(=O)c1cnccn1)B(O)O [bortezomib],Objective clinical responses,[5],no objective clinical responses
O=c1c(O)c(-c2ccc(O)c(O)c2)oc2cc(O)cc(O)c12 [quercetin],Level of quercetin required to inhibit apoptosis,[6],20 μm
same,Level of quercetin required to inhibit apoptosis,[7],40 μm
